Source: PubChem BioAssay AID624083 (The Scripps Research Institute Molecular Screening Center, 2012)
pKi: −log10 of the molar value.

Biological target: VIM-2 metallo-beta-lactamase (Pseudomonas aeruginosa)
Experiment: VIM-2 metallo-beta-lactamase inhibitors, Ki determination, late-stage follow-up, biochemical, absorbance, probe candidates and analogs (AID 624083)
Conditions: recombinant VIM-2, nitrocefin hydrolysis absorbance 495 nm
Method in brief: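 Assay system: VIM-2 enzyme; Amount: VIM-2 at 0.1 nM final; Also added: nitrocefin, varied amounts; Compound dosing: inhibitor concentration series crossed with varied substrate; Timing: enzyme reaction at room temperature; Detection: kinetic absorbance, 495 nm; Read-out basis: Ki from mixed-inhibition regression; Repeats: two replicates per measurement.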

With `CN1CCN(NC(=O)CN2C(=O)/C(=C/c3c(Cl)cccc3Cl)SC2=S)CC1` the pKi was 5.75.

`CN1CCN(NC(=O)CN2C(=O)/C(=C/c3c(Cl)ccc(Cl)c3Cl)SC2=S)CC1` showed a pKi of 6.74.
